Measurements published in ChEMBL document CHEMBL1145026, “Synthesis and antibacterial activity of 6-O-arylbutynyl ketolides with improved activity against some key erythromycin-resistant pathogens” (2003).
≈ marks a conversion by molar mass, not a printed value.

Tests used:
Assay type in all cases: functional
[1] = tested on: Streptococcus pyogenes; experiment: In Vitro antibacterial ativity against Streptococcus pyogenes EES61 (Ery-S strain)
In short: (§1)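 Agar dilution method per NCCLS recommendations, with activity reported as minimum inhibitory concentration.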

[2] = tested on: Streptococcus pneumoniae; experiment: In Vitro antibacterial activity against Streptococcus pneumoniae ATCC 6303 (Ery-S strain); in short: as §1
[3] = tested on: Haemophilus influenzae; experiment: In Vitro antibacterial activity against H. flu DILL (Amp-R strain)
In short: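 MIC by agar dilution following NCCLS recommendations. Test organism is H. influenzae DILL, an ampicillin-resistant strain carrying a β-lactamase-positive determinant.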

[4] = tested on: Streptococcus pneumoniae; experiment: In Vitro antibacterial activity against Streptococcus pneumoniae 5649 (mefE strain)
In short: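 Efflux-resistant strain carrying mefE. MIC determined by the agar dilution method recommended by NCCLS.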

[5] = tested on: Staphylococcus aureus; experiment: In Vitro antibacterial activity against Staphylococcus aureus 1775 (ermA-c strain)
In short: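 Methicillin-resistant (MRSA) strain. Minimum inhibitory concentration read by agar dilution, following NCCLS recommendations.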

[6] = tested on: Streptococcus pneumoniae; experiment: In Vitro antibacterial activity against Streptococcus pneumoniae 5979 (ermB strain)
In short: (§2)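 Strains with MLSB resistance encoded by ermB. MICs obtained by agar dilution as recommended by NCCLS.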

[7] = tested on: Streptococcus pyogenes; experiment: In Vitro antibacterial ativity against Streptococcus pyogenes PIU2548 (mefA strain)
In short: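 Tested on a mefA-encoded efflux-resistant strain. The endpoint is the MIC by NCCLS-recommended agar dilution.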

[8] = tested on: Staphylococcus aureus; experiment: In Vitro antibacterial activity against Staphylococcus aureus A5177 (ermA-i strain)
In short: (§3)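 MIC by agar dilution following NCCLS recommendations, against S. aureus.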

[9] = tested on: Streptococcus pyogenes; experiment: In Vitro antibacterial ativity against Streptococcus pyogenes 930 (ermB strain); in short: as §2
[10] = tested on: Staphylococcus aureus; experiment: In Vitro antibacterial activity against Staphylococcus aureus ATCC 6538P (Ery-S […] strain); in short: as §3

| Structure (SMILES) | MIC [1] [µg/mL] | MIC [2] [µg/mL] | MIC [3] [µg/mL] | MIC [4] [µg/mL] | MIC [5] [µg/mL] | MIC [6] [µg/mL] | MIC [7] [µg/mL] | MIC [8] [µg/mL] | MIC [9] [µg/mL] | MIC [10] [µg/mL] |
| --- | --- | --- | --- | --- | --- | --- | --- | --- | --- | --- |
| CC[C@H]1OC(=O)[C@H](C)C(=O)[C@H](C)[C@@H](O[C@@H]2O[C@H](C)C[C@H](N(C)C)[C@H]2O)[C@@](C)(OCC#CCc2ccccc2)C[C@@H](C)C(=O)[C@H](C)[C@H]2NC(=O)O[C@@]21C | 0.06 (≈ 0.0825 µM) | 0.03 (≈ 0.0413 µM) | 2 (≈ 2.75 µM) | 0.25 (≈ 0.344 µM) | > 100 | 16 (≈ 22 µM) | 0.25 (≈ 0.344 µM) | 0.2 (≈ 0.275 µM) | 128 (≈ 176 µM) | 0.2 (≈ 0.275 µM) |
| CC[C@H]1OC(=O)[C@@](C)(F)C(=O)[C@H](C)[C@@H](O[C@@H]2O[C@H](C)C[C@H](N(C)C)[C@H]2O)[C@@](C)(OCC#CCc2ccc(-c3csnn3)cc2)C[C@@H](C)C(=O)[C@H](C)[C@H]2NC(=O)O[C@@]21C | 0.03 (≈ 0.0362 µM) | 0.015 (≈ 0.0181 µM) | 4 (≈ 4.83 µM) | 0.5 (≈ 0.603 µM) | > 100 | 4 (≈ 4.83 µM) | 0.25 (≈ 0.302 µM) | 0.05 (≈ 0.0603 µM) | 4 (≈ 4.83 µM) | 0.05 (≈ 0.0603 µM) |
| CC[C@H]1OC(=O)[C@H](C)C(=O)[C@H](C)[C@@H](O[C@@H]2O[C@H](C)C[C@H](N(C)C)[C@H]2O)[C@@](C)(OCC#CCc2ccc(-c3csnn3)cc2)C[C@@H](C)C(=O)[C@H](C)[C@H]2NC(=O)O[C@@]21C | 0.03 (≈ 0.037 µM) | < 0.004 | 2 (≈ 2.47 µM) | 0.25 (≈ 0.308 µM) | > 100 | 8 (≈ 9.86 µM) | 0.125 (≈ 0.154 µM) | 0.1 (≈ 0.123 µM) | 4 (≈ 4.93 µM) | 0.05 (≈ 0.0617 µM) |
| CC[C@H]1OC(=O)[C@H](C)C(=O)[C@H](C)[C@@H](O[C@@H]2O[C@H](C)C[C@H](N(C)C)[C@H]2O)[C@@](C)(OCC#CCc2cnc3ccccc3c2)C[C@@H](C)C(=O)[C@H](C)[C@H]2NC(=O)O[C@@]21C | 0.015 (≈ 0.0193 µM) | < 0.004 | 2 (≈ 2.57 µM) | 0.25 (≈ 0.321 µM) | > 100 | 2 (≈ 2.57 µM) | 0.25 (≈ 0.321 µM) | 0.1 (≈ 0.129 µM) | 16 (≈ 20.6 µM) | 0.1 (≈ 0.129 µM) |
| CC[C@H]1OC(=O)[C@H](C)C(=O)[C@H](C)[C@@H](O[C@@H]2O[C@H](C)C[C@H](N(C)C)[C@H]2O)[C@@](C)(OCC#CCc2ccc(-c3cccnc3)cc2)C[C@@H](C)C(=O)[C@H](C)[C@H]2NC(=O)O[C@@]21C | < 0.004 | < 0.004 | 4 (≈ 4.98 µM) | 0.125 (≈ 0.155 µM) | > 100 | 0.125 (≈ 0.155 µM) | 0.125 (≈ 0.155 µM) | 0.02 (≈ 0.0249 µM) | 8 (≈ 9.95 µM) | 0.02 (≈ 0.0249 µM) |
| CC[C@H]1OC(=O)[C@H](C)C(=O)[C@H](C)[C@@H](O[C@@H]2O[C@H](C)C[C@H](N(C)C)[C@H]2O)[C@@](C)(OCC#CCc2ccc(-c3cnccn3)cc2)C[C@@H](C)C(=O)[C@H](C)[C@H]2NC(=O)O[C@@]21C | < 0.004 | < 0.004 | 4 (≈ 4.97 µM) | – | > 100 | 0.03 (≈ 0.0373 µM) | 0.015 (≈ 0.0186 µM) | 0.02 (≈ 0.0248 µM) | 4 (≈ 4.97 µM) | 0.02 (≈ 0.0248 µM) |
| CC[C@H]1OC(=O)[C@H](C)[C@@H](O[C@H]2C[C@@](C)(OC)[C@@H](O)[C@H](C)O2)[C@H](C)[C@@H](O[C@@H]2O[C@H](C)C[C@H](N(C)C)[C@H]2O)[C@](C)(O)C[C@@H](C)C(=O)[C@H](C)[C@@H](O)[C@]1(C)O [ERYTHROMYCIN] | 0.015 (≈ 0.0204 µM) | 0.015 (≈ 0.0204 µM) | 4 (≈ 5.45 µM) | 4 (≈ 5.45 µM) | > 128 | > 128 | 8 (≈ 10.9 µM) | > 128 | > 128 | 0.5 (≈ 0.681 µM) |
| CC[C@H]1OC(=O)[C@H](C)C(=O)[C@H](C)[C@@H](O[C@@H]2O[C@H](C)C[C@H](N(C)C)[C@H]2O)[C@](C)(OC)C[C@@H](C)C(=O)[C@H](C)[C@H]2N(CCCCn3cnc(-c4cccnc4)c3)C(=O)O[C@]12C [TELITHROMYCIN] | 0.004 (≈ 0.00493 µM) | 0.004 (≈ 0.00493 µM) | 2 (≈ 2.46 µM) | 0.5 (≈ 0.616 µM) | > 100 | 8 (≈ 9.85 µM) | 2 (≈ 2.46 µM) | 0.1 (≈ 0.123 µM) | 8 (≈ 9.85 µM) | 0.1 (≈ 0.123 µM) |
